Structures are written as SMILES.

Experiment [1] is filed under the species Mus musculus. Description: Ability to antagonize uterine weight gain in immature mice, at a dose of 150 ug; Activity is expressed as anti-uterotrophic % reduction. The class given is functional. Also noted: scale not given: the % may be the effect or the level left. The procedure, abridged: (§1)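 Immature (17-19 days, 8-10 g) female Swiss-Webster mice, groups of six. Daily sc injections in the nape for 3 consecutive days. Estradiol in sesame oil (0.1 µg/mL, 0.1 mL; total 0.03 µg) plus 0.05 mL test compound in isopropyl myristate, given at separate sites. Vehicle and estradiol-only controls. Uteri cleaned, blotted and weighed 24 h after the last dose. % reduction of the estradiol-induced weight gain.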

Experiment [2] is filed under the species Mus musculus. Put plainly: Ability to antagonize uterine weight gain in immature mice, at a dose of 30 ug; Activity is expressed as anti-uterotrophic % reduction. The class given is functional. Also noted: scale not given: the % may be the effect or the level left. The method, boiled down: as §1
The species entered for experiment [3] is Mus musculus. Put plainly: Ability to antagonize uterine weight gain in immature mice, at a dose of 750 ug; Activity is expressed as anti-uterotrophic % reduction. The class given is functional. Also noted: scale not given: the % may be the effect or the level left. The method, boiled down:
as §1

Experiment [4] has as its target Estrogen receptor (Homo sapiens) (UniProt Q92731+P03372). Description: Antiproliferative activity against estrogen receptor positive MCF-7 human breast cancer cell line at 10e-9 M. The class given is functional, cell-based. To be noted: MCF7. The method, boiled down: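 MCF-7 cells in phenol-red-free RPMI 1640 with 5% calf serum, 2 mM L-glutamine and antibiotics, 37 °C, 5% CO2. Plated at 7.5 × 10⁴ cells/well, then allowed to attach for 2 days. Compound in 11:9 PEG 400–EtOH (final vehicle 0.1%) added on alternate days. Viable cells counted on day 4 by trypan blue exclusion, triplicate. % inhibition versus vehicle control.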

In experiment [5] the target is T1, Estrogen receptor (Mus musculus) (UniProt O08537+P19785). Description: Antagonism of estradiol induced uterine weight gain in immature mice at 10 ug; Activity is expressed as anti-uterotrophic % reduction. The class given is functional. Also noted: scale not given: the % may be the effect or the level left. The method, boiled down: as §1
The target in experiment [6] is T1, Estrogen receptor (Mus musculus). Put plainly: Antagonism of estradiol induced uterine weight gain in immature mice at 4 ug; Activity is expressed as anti-uterotrophic % reduction. The class given is functional. Also noted: scale not given: the % may be the effect or the level left. The method, boiled down: as §1
The target is the same in experiment [7]. Description: Antagonism of estradiol induced uterine weight gain in immature mice at 30 ug. The class given is functional. Also noted: scale not given: the % may be the effect or the level left. The method, boiled down: as §1
Experiment [8] shares this target. Put plainly: Antagonism of estradiol induced uterine weight gain in immature mice at 200 ug; Activity is expressed as anti-uterotrophic % reduction. The class given is functional. Also noted: scale not given: the % may be the effect or the level left. The method, boiled down: as §1
Experiment [9] shares this target. Put plainly: Antagonism of estradiol induced uterine weight gain in immature mice at 400 ug; Activity is expressed as anti-uterotrophic % reduction. Also noted: scale not given: the % may be the effect or the level left. The class given is functional. The method, boiled down: as §1
The target is the same in experiment [10]. Description: Antagonism of estradiol induced uterine weight gain in immature mice at 800 ug; Activity is expressed as anti-uterotrophic % reduction. The class given is functional. Also noted: scale not given: the % may be the effect or the level left. The method, boiled down:
as §1

Experiment [11] concerns the target Estrogen receptor (Rattus norvegicus) (UniProt P06211+Q62986). Description: Relative binding affinity for estrogen receptor in rat uterine cytosol by displacement of [3H]-estradiol. To be noted: Uterus. The procedure, abridged:
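Uterine cytosol from immature Sprague-Dawley rats (17-19 days) primed with estradiol (0.53 µg sc daily ×3). Competitive displacement of [3H]estradiol, with free ligand removed by dextran-coated charcoal. Parallel incubations with 4 × 10⁻⁶ diethylstilbestrol define nonspecific binding, which is subtracted. RBA relative to estradiol = 100%, by Bliss method, duplicates.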
Background: Loss of bound radioactivity is the signal in a displacement assay; it reports binding, not function.

Experiment [12] addresses T1, Estrogen receptor (Mus musculus). Put plainly: Antagonism of estradiol induced uterine weight gain in immature mice at 150 ug.(p<0.01). The class given is functional. Also noted: scale not given: the % may be the effect or the level left. The procedure, abridged: as §1
Experiment [13] has the same target. Put plainly: Antagonism of estradiol induced uterine weight gain in immature mice at 750 ug; Activity is expressed as anti-uterotrophic % reduction. The class given is functional. Also noted: scale not given: the % may be the effect or the level left. The method, boiled down:
as §1

T1 sequence (O08537 whole entry, looked up): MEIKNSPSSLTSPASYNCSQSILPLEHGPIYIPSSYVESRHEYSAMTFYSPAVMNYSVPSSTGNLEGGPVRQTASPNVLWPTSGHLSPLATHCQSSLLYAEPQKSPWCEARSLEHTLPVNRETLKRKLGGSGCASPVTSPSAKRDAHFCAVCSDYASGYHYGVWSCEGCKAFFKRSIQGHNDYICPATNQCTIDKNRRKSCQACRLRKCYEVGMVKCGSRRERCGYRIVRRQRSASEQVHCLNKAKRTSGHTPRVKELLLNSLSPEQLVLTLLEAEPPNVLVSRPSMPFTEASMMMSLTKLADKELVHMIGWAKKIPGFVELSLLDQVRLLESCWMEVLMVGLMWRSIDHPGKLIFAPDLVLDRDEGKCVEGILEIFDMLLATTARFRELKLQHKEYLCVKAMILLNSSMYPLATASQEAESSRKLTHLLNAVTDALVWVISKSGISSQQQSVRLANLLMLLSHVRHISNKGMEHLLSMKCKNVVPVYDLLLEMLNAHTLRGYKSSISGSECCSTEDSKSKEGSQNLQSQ
T1 sequence (P19785 whole entry, looked up): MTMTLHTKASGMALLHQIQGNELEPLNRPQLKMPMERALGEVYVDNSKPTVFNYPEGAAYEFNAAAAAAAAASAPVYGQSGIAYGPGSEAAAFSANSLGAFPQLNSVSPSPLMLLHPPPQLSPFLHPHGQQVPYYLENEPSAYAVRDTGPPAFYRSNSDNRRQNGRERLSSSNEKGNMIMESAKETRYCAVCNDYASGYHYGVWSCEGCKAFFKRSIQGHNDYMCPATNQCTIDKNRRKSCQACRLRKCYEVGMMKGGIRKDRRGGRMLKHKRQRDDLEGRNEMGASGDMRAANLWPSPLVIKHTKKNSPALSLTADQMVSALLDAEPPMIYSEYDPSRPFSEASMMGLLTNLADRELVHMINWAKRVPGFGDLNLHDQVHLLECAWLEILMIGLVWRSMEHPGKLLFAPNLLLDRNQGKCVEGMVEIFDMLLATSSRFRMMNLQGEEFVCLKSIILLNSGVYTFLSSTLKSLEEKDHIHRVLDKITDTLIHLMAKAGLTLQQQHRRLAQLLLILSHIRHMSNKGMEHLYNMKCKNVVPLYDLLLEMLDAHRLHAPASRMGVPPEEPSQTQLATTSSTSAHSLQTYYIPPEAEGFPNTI

Consider `COc1ccc(C2(c3ccc(O)cc3)C(c3ccccc3)C2(Cl)Cl)cc1` (stereo in doubt; 6c), for which the Activity in the experiment listed under Mus musculus [1] was found to be 18%; in the experiment filed under Mus musculus [2] it was 28%; in the experiment filed under Mus musculus [3], 22%.
What is called inhibition is the percentage by which the read-out fell short of the control. As to `CN(C)CCOc1ccc(C2(c3ccccc3)C(c3ccccc3)C2(Cl)Cl)cc1` (configuration not stated), the inhibition in experiment [4] came to 12.4%. For the same compound, the Activity is 10% in experiment [5]; 30% in the experiment listed under Mus musculus [1]; 37% in the experiment filed under Mus musculus [2]; -6% in experiment [6]; 18% in the experiment filed under Mus musculus [3].
Take `COc1ccc(C2C(Cl)(Cl)C2(c2ccc(OC)cc2)c2ccc(OCc3ccccc3)cc2)cc1` (configuration not stated): the Activity came to 2% in [5], 49% in the experiment filed under Mus musculus [1], 15% in experiment [7] and 2% in the experiment filed under Mus musculus [3].
Consider `COc1ccc(C2C(Cl)(Cl)C2(c2ccc(O)cc2)c2ccc(OC)cc2)cc1` (configuration not stated), for which the results for the Activity in the experiment filed under Mus musculus [1], in the experiment filed under Mus musculus [2] and in the experiment filed under Mus musculus [3] were 10%, 19% and 26%, respectively.
For `COc1ccc(C2C(Cl)=C(c3ccc(OCc4ccccc4)cc3)c3ccc(OC)cc32)cc1` (configuration not stated), the Activity in the experiment filed under Mus musculus [1] is 4%; in the experiment filed under Mus musculus [2], 14%; in the experiment listed under Mus musculus [3], 0%.
As to `ClC1(Cl)C(c2ccccc2)C1c1ccccc1` (configuration not stated), the figures for the Activity in [8], in [9] and in experiment [10] were 28%, 42% and 58%, respectively.
`ClC1(Cl)C(c2ccccc2)C1(c1ccccc1)c1ccccc1` (configuration not stated) gave an RBA in [11] of 0.1%. The values for the Activity in the experiment listed under Mus musculus [1], in the experiment listed under Mus musculus [2] and in the experiment filed under Mus musculus [3] were 3%, 11% and 13%, respectively.
For `COc1ccc(C2=C(Cl)C(c3ccc(OC)cc3)c3cc(OC)ccc32)cc1` (configuration not stated), the Activity in the experiment filed under Mus musculus [1] was -6%; in the experiment listed under Mus musculus [2], 27%; in the experiment listed under Mus musculus [3], 28%.
For `COc1ccc(C2(c3ccc(O)cc3)C(c3ccccc3)C2(Cl)Cl)cc1` (stereo in doubt; 6b), the Activity is reported as -7% in the experiment filed under Mus musculus [1], 15% in the experiment filed under Mus musculus [2] and 41% in the experiment filed under Mus musculus [3].
The corresponding values for `Oc1ccc(C2(c3ccccc3)C(c3ccccc3)C2(Cl)Cl)cc1` (configuration not stated) are 12%, 23% and 25%.
The corresponding values for `COc1ccc(C2C(Cl)=C(c3ccc(O)cc3)c3ccc(OC)cc32)cc1` (configuration not stated) are 14%, 3% and 12%.
The compound `COc1ccc(C2(c3ccc(OCc4ccccc4)cc3)C(c3ccccc3)C2(Cl)Cl)cc1` (configuration not stated) returned an inhibition in experiment [4] of 31.3%. For the same compound, the Activity is 47% in [12], 37% in the experiment filed under Mus musculus [2] and 22% in the experiment filed under Mus musculus [3].
The compound `COc1ccc(C2(c3ccccc3)C(c3ccccc3)C2(Cl)Cl)cc1` (configuration not stated) returned an inhibition in [4] of 6.1%. Besides, the Activity in the experiment filed under Mus musculus [1] came out at 49%; in the experiment filed under Mus musculus [2], 22%; in the experiment filed under Mus musculus [3], 33%.
For the compound `COc1ccc(C2(c3ccc(OCCN(C)C)cc3)C(c3ccccc3)C2(Cl)Cl)cc1` (configuration not stated), the Activity in experiment [5] is 6%; in the experiment listed under Mus musculus [1], 42%; in the experiment listed under Mus musculus [2] it was 33%; in experiment [6], -10%; in the experiment listed under Mus musculus [3], 53%.
As to `CC/C(=C(\c1ccccc1)c1ccc(OCCN(C)C)cc1)c1ccccc1` [TAMOXIFEN], the Activity in the experiment filed under Mus musculus [1] is 0%; in the experiment filed under Mus musculus [2], 4%; in the experiment listed under Mus musculus [3], -12%.
`CCN(CC)CCOc1ccc(C(O)(Cc2ccc(OC)cc2)c2ccccc2)cc1` (configuration not stated): the Activity turned out to be 30% in the experiment filed under Mus musculus [1], 1% in the experiment filed under Mus musculus [2] and 82% in [13].

Source of the values: ChEMBL document CHEMBL1125611, “Synthesis and biological evaluation of a series of 1,1-dichloro-2,2,3-triarylcyclopropanes as pure antiestrogens” (1991).
